According to publication PMC7127848 (Drug Design, Development and Therapy, 2020):
Converted amounts (≈) assume the structure as drawn. “And” between values parts separate entries of the source, which are not always exact repeats. Equal values may be shown once. “Also recorded” adds a separate entry of the source.

What was measured:
[1] = cited from earlier work
[2] = Microsome metabolic stability and predicted hepatic clearance; type: in vitro ADME; conditions: CD-1, mouse, liver microsomes, pH 7.4
In short: (§1)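 Liver microsomes (0.5 mg/mL) incubated with 3 µM test compound in 50 mM phosphate buffer, pH 7.4. After 3 min pre-incubation at 37°C, 5 mM NADPH started the reaction. Samples at 0, 5, 15, 30, 45 and 60 min, quenched in acetonitrile with internal standard, then LC-MS/MS. NADPH-free controls sampled at 0 and 60 min.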

[3] = Thermodynamic solubility, shake-flask method; type: physicochemical; conditions: room temperature
In short: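 Shake-flask method: excess test compound shaken in solvent at room temperature for 72 h after saturation. Centrifuged (18,879 rcf, 10 min) and filtered through 0.22 μm. Dissolved compound quantified by HPLC-UV, in triplicate.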

[4] = molecular target: CYP2D6 (Homo sapiens, UniProt P10635); experiment: CYP reaction phenotyping with rhCYP; type: in vitro ADME
Sequence of CYP2D6 (P10635 whole entry): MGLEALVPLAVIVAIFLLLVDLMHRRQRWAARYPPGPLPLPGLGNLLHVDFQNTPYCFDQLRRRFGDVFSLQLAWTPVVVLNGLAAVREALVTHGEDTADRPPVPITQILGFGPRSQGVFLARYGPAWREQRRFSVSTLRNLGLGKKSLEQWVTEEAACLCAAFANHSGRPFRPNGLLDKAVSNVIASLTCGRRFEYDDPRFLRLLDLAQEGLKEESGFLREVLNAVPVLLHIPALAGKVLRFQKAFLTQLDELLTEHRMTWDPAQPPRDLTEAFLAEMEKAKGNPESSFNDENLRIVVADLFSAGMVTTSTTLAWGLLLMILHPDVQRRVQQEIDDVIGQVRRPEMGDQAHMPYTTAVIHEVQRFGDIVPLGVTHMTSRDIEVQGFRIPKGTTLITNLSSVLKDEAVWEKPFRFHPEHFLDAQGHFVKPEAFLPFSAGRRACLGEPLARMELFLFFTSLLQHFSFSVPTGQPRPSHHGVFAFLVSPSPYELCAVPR
In short: (§2)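 Recombinant human CYP (200 pmol) with 1 µM test compound in 100 mM K2HPO4/10 mM MgCl2, pH 7.4, pre-incubated. Reaction started with 1 mM NADPH. DMSO kept ≤0.1% v/v and acetonitrile ≤1% v/v. Samples at 0, 5, 15, 30 and 60 min, stopped with acetonitrile containing internal standard, then centrifuged. Negative controls lacked NADPH, used insect control cells, or both.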

[5] = Stability in plasma; type: in vitro ADME; conditions: CD-1, mouse
In short: (§3)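 Test compound at 1 μM incubated at 37°C for up to 4 h in plasma. Sources: CD-1 mouse, SD rat (fresh, from male rats), monkey or human. Aliquots at set times quenched with acetonitrile containing clioquinol as internal standard. Centrifuged at 18,879 rcf for 5 min, and supernatant assayed by LC-MS/MS for compound remaining.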

[6] = Microsome metabolic stability and predicted hepatic clearance; type: in vitro ADME; conditions: human, liver microsomes, pH 7.4
In short: as §1

[7] = Solution state pH stability in USP buffers; type: physicochemical; conditions: aqueous media pH 1-10, 37°C, up to 48 hrs
In short: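 Test compound added from DMSO to USP buffers with 0.2% v/v Tween 80: 0.2 M HCl (pH 1–2), 0.2 M acetate (pH 3–5), 0.2 M phosphate (pH 6–8), carbonate (pH 9–10). Held in a 37°C water bath. Aliquots at set times assayed by HPLC-UV for compound remaining. Degradation rate constant derived per buffer.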

[8] = system: MtMetAPs (MtMetAP1a and MtMetAP1c); conditions: both MtMetAPs over human MetAPs; cited from earlier work
[9] = cited from earlier work; remark: listed apart in the source
[10] = Pharmacokinetics and bioavailability in SD rats; type: in vivo; conditions: Sprague-Dawley, rat, plasma
In short: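 Male SD rats (300–350 g), cannulated under anesthesia the day before, n = 3 per group. Single dose of 2 mg/kg IV bolus, 20 mg/kg PO (fasted ≥12 h) or 10 mg/kg SC. Co-solvent formulation diluted 5-fold with saline (IV, SC) or water (PO). Blood taken 0.08–48 h, plasma by LC-MS/MS. Non-compartmental analysis; F from dose-normalised extravascular versus IV AUC.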

[11] = Microsome metabolic stability and predicted hepatic clearance; type: in vitro ADME; conditions: cynomolgus monkey, liver microsomes, pH 7.4
In short: as §1

[12] = Blood-plasma partition; type: in vitro ADME; conditions: SD rat blood, 1 μM, 37°C, 1 hr, mean ± SEM
In short: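 Test compound spiked into fresh whole SD rat blood at 1 μM final and held 1 hr at 37°C. Plasma separated by centrifugation (15 min, 4°C, 1750 rcf). Blood and plasma assayed by LC-MS/MS. B/P taken as mean peak-area ratio in blood over plasma. Its SEM was propagated as the square root of summed squared SEM/mean terms, multiplied by B/P.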

[13] = Microsome metabolic stability and predicted hepatic clearance; type: in vitro ADME; conditions: Sprague-Dawley (SD), rat, liver microsomes, pH 7.4
In short: as §1

[14] = molecular target: T1, CYP1A2 (Homo sapiens, UniProt P05177); experiment: CYP reaction phenotyping with rhCYP; type: in vitro ADME
T1 sequence (P05177 1-516): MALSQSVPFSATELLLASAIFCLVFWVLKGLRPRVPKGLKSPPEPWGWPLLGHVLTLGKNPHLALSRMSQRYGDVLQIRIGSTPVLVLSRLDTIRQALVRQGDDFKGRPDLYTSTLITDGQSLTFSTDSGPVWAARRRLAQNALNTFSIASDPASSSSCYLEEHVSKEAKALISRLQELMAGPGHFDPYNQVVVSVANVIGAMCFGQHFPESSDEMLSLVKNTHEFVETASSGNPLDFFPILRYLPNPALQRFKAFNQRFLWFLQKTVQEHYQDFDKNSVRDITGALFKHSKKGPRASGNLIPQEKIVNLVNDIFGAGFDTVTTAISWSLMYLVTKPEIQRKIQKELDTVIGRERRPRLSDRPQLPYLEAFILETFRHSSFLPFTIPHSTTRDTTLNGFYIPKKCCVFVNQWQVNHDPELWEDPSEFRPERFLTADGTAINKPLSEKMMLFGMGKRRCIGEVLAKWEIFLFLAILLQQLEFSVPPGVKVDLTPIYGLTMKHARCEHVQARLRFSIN
In short: as §2

[15] = Plasma protein binding, centrifugal ultrafiltration; type: in vitro ADME; conditions: Sprague-Dawley, rat, Fraction bound to plasma protein, mean ± SD
[16] = in vivo pharmacokinetic studies; cited from earlier work
[17] = Stability in plasma; type: in vitro ADME; conditions: human
In short: as §3

[18] = molecular target: T2, CYP2C8 (Homo sapiens, UniProt P10632); experiment: CYP reaction phenotyping with rhCYP; type: in vitro ADME; conditions: rhCYP2C8
T2 sequence (P10632 1-490): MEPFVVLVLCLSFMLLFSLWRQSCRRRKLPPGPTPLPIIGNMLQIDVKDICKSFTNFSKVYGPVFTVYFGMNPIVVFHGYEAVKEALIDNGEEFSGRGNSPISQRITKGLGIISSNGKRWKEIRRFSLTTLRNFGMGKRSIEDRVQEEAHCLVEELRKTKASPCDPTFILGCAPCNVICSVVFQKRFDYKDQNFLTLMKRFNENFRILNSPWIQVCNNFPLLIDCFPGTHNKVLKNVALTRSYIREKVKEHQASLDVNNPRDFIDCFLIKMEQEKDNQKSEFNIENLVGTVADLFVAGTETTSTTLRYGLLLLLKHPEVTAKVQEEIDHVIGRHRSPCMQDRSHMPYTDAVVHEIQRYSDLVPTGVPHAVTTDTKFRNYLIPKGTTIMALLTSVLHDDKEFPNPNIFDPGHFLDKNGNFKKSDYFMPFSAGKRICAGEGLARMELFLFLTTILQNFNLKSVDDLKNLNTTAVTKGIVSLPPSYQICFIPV
In short: as §2

[19] = system: Mycobacterium tuberculosis; conditions: cited from earlier work
[20] = Stability in plasma; type: in vitro ADME; conditions: rhesus, monkey
In short: as §3

[21] = Human hepatic clearance by single species scaling using liver blood flow; conditions: single species (SD rat) scaling of in vivo clearance and liver blood flow
[22] = Stability in plasma; type: in vitro ADME; conditions: SD, rat
In short: as §3

Q: For CCOCCOCCO [Transcutol HP], which NOAEL ([1]; 5% solution administered orally to rats for 90 days) is on record?
A: 1%

Q: What about the LD50 ([1]; acute administration) of the same compound?
A: > 5000 mg/kg

Q: Which remaining at 1 h, 3 µM [2] does the source give for Oc1c(Br)cc(Cl)c2cccnc12 [CLBQ14, 7-bromo-5-chloroquinolin-8-ol] here?
A: 3.7 ± 1.36%

Q: And the Solubility ([3]; water (pH 7))?
A: 70 µg/mL (≈ 271 µM)

Q: What about the solubility at 72 h ([3]; water, pH 7, Solubility) of the same compound?
A: < 70 µg/mL

Q: What about the “Contribution to metabolism of CLBQ14” value ([4]; rhCYP2D6) of the same compound?
A: primary contributors

Q: What about the CLBQ14 turnover ([4]; rhCYP2D6, 1 µM, 37°C, 60 mins) of the same compound?
A: greater than 50%

Q: And the recovery at 4 h, 1 μM [5]?
A: 97.6 ± 2.27%

Q: What about the remaining at 1 h, 3 µM [6] of the same compound?
A: 35.5 ± 0.33%

Q: And the “Stability in aqueous media” value [7]?
A: relatively stable

Q: What about the “Selectivity for MtMetAPs over human MetAPs” value [8] of the same compound?
A: great selectivity

Q: And the “calculated log P” value ([9]; 25°C / room temperature)?
A: 3.92 ± 0.39

Q: What about the “calculated pKa” value ([9]; 25°C) of the same compound?
A: 2.23 ± 0.30

Q: What about the Tmax ([10]; po, 20 mg/kg) of the same compound?
A: 30 min

Q: And the Tmax ([10]; sc, 10 mg/kg)?
A: ~55 min

Q: And the remaining at 1 h, 3 µM [11]?
A: 17.5 ± 0.86%

Q: And the “Blood-plasma (B/P) ratio” value [12]?
A: 0.83 and 0.83 ± 0.03

Q: What about the remaining at 1 h, 3 µM [13] of the same compound?
A: 26.8 ± 2.37%

Q: What about the “Contribution to metabolism of CLBQ14” value ([14]; rhCYP1A2) of the same compound?
A: metabolized primarily; also recorded: primary contributors

Q: What about the CLBQ14 turnover ([14]; rhCYP1A2, 1 µM, 37°C, 60 mins) of the same compound?
A: greater than 50%

Q: What about the fraction unbound at 1 h, 5 μg/mL ([15]; 5 μg/mL) of the same compound?
A: 0.09

Q: And the fraction unbound at 1 h, 50 μg/mL ([15]; 50 μg/mL)?
A: 0.017

Q: And the “Administered dose excreted unchanged in urine” value [16]?
A: 0.01%

Q: And the recovery at 4 h, 1 μM [17]?
A: 103.7 ± 0.99%

Q: What about the “Contribution to metabolism of CLBQ14” value [18] of the same compound?
A: may also be a contributor

Q: What about the “Potency against aged non-growing Mtb” value [19] of the same compound?
A: increased potency

Q: What about the “Potency against replicating Mtb” value ([19]; replicating Mtb) of the same compound?
A: great potency

Q: And the recovery at 4 h, 1 μM [20]?
A: 105 ± 4.25%

Q: What about the “Human hepatic clearance (ClH, human) predicted” value [21] of the same compound?
A: 11.5 mL/min/kg

Q: And the recovery at 4 h, 1 μM [22]?
A: 101 ± 13%
